# According to ChEMBL document CHEMBL5344453, “Selective Recognition of c-KIT 1 G-Quadruplex by Structural Tuning of Heteroaromatic Scaffolds and Side Chains” (ACS Med Chem Lett, 2024):
# Calls of active or inactive are those of the source. The calls are words filed in the database; no cut-off is given here.
# How the values were obtained:
# Quadruplex DNA [1] = assay: Stabilization of calf thymus […] ds DNA 5-FAM-CAATCGGATCGAATTCGATCCGATTG-TAMRA-3 assessed as change in melting temperature at 1 uM incubated for 1 hr in dark condition by FRET-based melting assay; assay type: nucleic-acid assay; conditions: Bos taurus
# How it was run: (§1)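 FRET melting of dual-fluorophore-tagged oligonucleotides (200 nM) in 60 mM potassium cacodylate buffer, pH 7.4, with ligand at 1 μM; ΔTm taken against the ligand-free oligonucleotide Tm as control.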
# Quadruplex DNA [2] = assay: Stabilization of G-quadruplex BCL2 5-FAM-AGGGGCGGGCGCGGGAGGAAGGGGGCGGGAGCGGGGCTG-TAMRA-3 (unknown origin) assessed as change in melting temperature at 1 uM incubated for 1 hr in dark condition by FRET-based melting assay; assay type: nucleic-acid assay; how it was run: as §1
# K562 [3] = assay: Induction of cell cycle arrest in human K562 cells assessed as accumulation at G0/G1 phase at 5.5 to 11 uM incubated for 24 hrs by propidium iodide based assay; assay type: functional; conditions: dose 5.5-11 µM
# How it was run: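 K562 cells were treated with ligand (3 and 6 μM or 5.5 and 11 μM) and stained with propidium iodide. The fraction of cells in each cell-cycle phase was determined by flow cytometry.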
# K562 [4] = assay: Induction of apoptosis in human K562 cells assessed as apoptosis at 5.5 uM incubated for 24 hrs by FITC-Annexin V and PI analysis; assay type: functional
# How it was run: (§2)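 K562 cells were treated with ligand (3 and 6 μM or 5.5 and 11 μM) and dual-stained with annexin V and PI. Early and late apoptotic populations were quantified by flow cytometry dot plot analysis.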
# [5] = Reduction of c-KIT protein expression in human K562 cells at 5.5 uM measured after 24 hrs by Western blotting analysis relative to control; assay type: functional
# How it was run: (§3)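 K562 cells were treated with ligand (3 and 6 μM or 5.5 and 11 μM). c-KIT protein was measured by Western blot with GAPDH as the housekeeping reference, relative to control.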
# Quadruplex DNA [6] = assay: Stabilization of G-quadruplex c-KIT1 5-FAM-GGGAGGGCGCTGGGAGGAGGG-TAMRA-3 (unknown origin) assessed as change in melting temperature at 1 uM incubated for 1 hr in dark condition by FRET-based melting assay; assay type: nucleic-acid assay; how it was run: as §1
# [7] = Effect on proto-oncogene expression in human c-KIT-positive K562 cells assessed as down regulation in BCL-2 oncogene expression at 11 uM measured after 24 hrs by qRT-PCR analysis relative to control; assay type: functional
# How it was run: (§4)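 K562 cells treated 24 h at two doses per ligand (3 and 6 μM, 5.5 and 11 μM; positive control 2 and 4 μM). c-KIT, c-MYC and BCL-2 mRNA measured by qRT-PCR and normalized to housekeeping gene 18s, relative to untreated control.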
# [8] = Reduction of BCL-2 oncogene expression in human K562 cells transfected with BCL-2 plasmid construct assessed as reduction in luciferase expression at 11 uM measured after 36 hrs by luciferase reporter assay; assay type: functional
# How it was run: (§5)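 K562 cells were transfected with luciferase plasmids carrying the c-KIT, c-MYC or BCL-2 promoter G4. They were then treated with ligand (3 and 6 μM or 5.5 and 11 μM), and relative luciferase expression was measured.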
# Quadruplex DNA [9] = assay: Stabilization of G-quadruplex c-KIT2 5-FAM-GGGCGGGCGCGAGGGAGGGG-TAMRA-3 (unknown origin) assessed as change in melting temperature at 1 uM incubated for 1 hr in dark condition by FRET-based melting assay; assay type: nucleic-acid assay; how it was run: as §1
# K562 [10] = assay: Cytotoxicity against human c-KIT-positive K562 cells assessed as cell viability measured after 24 hrs by XTT formazan assay; assay type: functional, cell-based; conditions: K562, 24 h
# Quadruplex DNA [11] = assay: Stabilization of G-quadruplex h-TELO 5-FAM-TTGGGTTAGGGTTAGGGTTAGGGA-TAMRA-3 (unknown origin) assessed as change in melting temperature at 1 uM incubated for 1 hr in dark condition by FRET-based melting assay; assay type: nucleic-acid assay; how it was run: as §1
# Quadruplex DNA [12] = assay: Stabilization of G-quadruplex VEGF 5-FAM-CGGGGCGGGCCGGGGGCGGGGT-TAMRA-3 (unknown origin) assessed as change in melting temperature at 1 uM incubated for 1 hr in dark condition by FRET-based melting assay; assay type: nucleic-acid assay; how it was run: as §1
# K562 [13] = assay: Attenuation of proto-oncogene expression in human c-KIT-positive K562 cells assessed as reduction in c-KIT oncogene expression at 5.5 uM measured after 24 hrs by qRT-PCR analysis relative to control; assay type: functional; how it was run: as §4
# Quadruplex DNA [14] = assay: Stabilization of fluorophore tagged G-quadruplex c-KIT1 (unknown origin) assessed as change in melting temperature in presence of 0 to 100 equiv calf thymus DNA at 1 uM incubated for 1 hr in dark condition by competitive FRET-based melting assay; assay type: nucleic-acid assay
# How it was run: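 Competitive FRET melting with fluorophore-labeled c-KIT 1 G-quadruplex and 1 μM ligand. Unlabeled calf thymus DNA was added at 0, 1, 5, 10, 50 and 100 molar equivalents over the labeled DNA, and ΔTm was monitored.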
# [15] = Effect on proto-oncogene expression in human c-KIT-positive K562 cells assessed as upregulation in c-MYC oncogene expression at 11 uM measured after 24 hrs by qRT-PCR analysis relative to control; assay type: functional; how it was run: as §4
# [16] = Reduction of c-KIT protein expression in human K562 cells at 11 uM measured after 24 hrs by Western blotting analysis relative to control; assay type: functional; conditions: K562, read-out: INH; how it was run: as §3
# K562 [17] = assay: Induction of apoptosis in human K562 cells assessed as apoptosis at 11 uM incubated for 24 hrs by FITC-Annexin V and PI analysis; assay type: functional; how it was run: as §2
# [18] = Reduction of c-MYC oncogene expression in human K562 cells transfected with c-MYC plasmid construct assessed as reduction in luciferase expression at 11 uM measured after 36 hrs by luciferase reporter assay; assay type: functional; how it was run: as §5
# [19] = Effect on proto-oncogene expression in human c-KIT-positive K562 cells assessed as upregulation in BCL-2 oncogene expression at 5.5 uM measured after 24 hrs by qRT-PCR analysis relative to control; assay type: functional; how it was run: as §4
# [20] = Cytotoxicity against HEK293 cells assessed as cell viability measured after 24 hrs by XTT formazan assay; assay type: toxicity, cell-based; conditions: human
# [21] = Reduction of BCL-2 oncogene expression in human K562 cells transfected with BCL-2 plasmid construct assessed as reduction in luciferase expression at 5.5 uM measured after 36 hrs by luciferase reporter assay; assay type: functional; how it was run: as §5
# [22] = Reduction of c-KIT oncogene expression in human K562 cells transfected with c-KIT plasmid construct assessed as reduction in luciferase expression at 5.5 uM measured after 36 hrs by luciferase reporter assay; assay type: functional; how it was run: as §5
# [23] = Reduction of c-MYC oncogene expression in human K562 cells transfected with c-MYC plasmid construct assessed as reduction in luciferase expression at 5.5 uM measured after 36 hrs by luciferase reporter assay; assay type: functional
# How it was run: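 Promoter luciferase reporter: K562 cells transfected with a c-MYC promoter G4-containing luciferase-expressing plasmid, then ligand-treated at two doses each (3 and 6 μM, or 5.5 and 11 μM); read-out as relative luciferase expression, reported as percent reduction.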
# [24] = Reduction of c-KIT oncogene expression in human K562 cells transfected with c-KIT plasmid construct assessed as reduction in luciferase expression at 11 uM measured after 36 hrs by luciferase reporter assay; assay type: functional; how it was run: as §5
# [25] = Induction of cell permeation in human c-KIT-positive K562 cell membrane assessed as fold increase in (G- quadruplex/antibody complex) BG4 foci at 5.5 uM measured after 24 hrs by immunofluorescence assay; assay type: functional
# How it was run: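 K562 cells were treated with ligand (3 or 5.5 μM) and immunostained with G4-specific antibody BG4. Nuclear BG4 foci were counted by confocal microscopy and expressed relative to untreated cells.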
# Quadruplex DNA [26] = assay: Stabilization of G-quadruplex c-MYC 5-FAM-TGGGGAGGGTGGGGAGGGTGGGGAAGG-TAMRA- 3 (unknown origin) assessed as change in melting temperature at 1 uM incubated for 1 hr in dark condition by FRET-based melting assay; assay type: nucleic-acid assay; how it was run: as §1
# [27] = Effect on proto-oncogene expression in human c-KIT-positive K562 cells assessed as upregulation in c-MYC oncogene expression at 5.5 uM measured after 24 hrs by qRT-PCR analysis relative to control; assay type: functional; how it was run: as §4
# MCF7 = assay: Cytotoxicity against human MCF7 cells assessed as cell viability measured after 24 hrs by XTT formazan assay; assay type: functional, cell-based; conditions: MCF7, 24 h
# K562 [28] = assay: Attenuation of proto-oncogene expression in human c-KIT-positive K562 cells assessed as reduction in c-KIT oncogene expression at 11 uM measured after 24 hrs by qRT-PCR analysis relative to control; assay type: functional; how it was run: as §4
structure (smiles),measurement,setting,value
CN(C)CCCNC(=O)c1ccc(-n2cc(-c3ccc4oc5ccccc5c4c3)nn2)cc1,ΔTm,Quadruplex DNA [1],< 3 °C
same,ΔTm,Quadruplex DNA [2],< 3 °C
same,Activity,K562 [3],inactive
same,Activity,K562 [4],1%
same,inhibition at 5.5 µM,[5],7.8%
same,ΔTm,Quadruplex DNA [6],< 3 °C
same,Activity,[7],5%
same,inhibition at 11 µM,[8],14%
same,ΔTm,Quadruplex DNA [9],< 3 °C
same,IC50,K562 [10],11.7 µM
same,ΔTm,Quadruplex DNA [11],< 3 °C
same,ΔTm,Quadruplex DNA [12],< 3 °C
same,inhibition at 5.5 µM,K562 [13],> 1%
same,Activity,Quadruplex DNA [14],Active
same,Activity,[15],31%
same,inhibition at 11 µM,[16],-15.8%
same,Activity,K562 [17],11%
same,inhibition at 11 µM,[18],10.1%
same,Activity,[19],8%
same,IC50 at 24 h,[20],≥ 50 µM
same,inhibition at 5.5 µM,[21],9.5%
same,inhibition at 5.5 µM,[22],3.3%
same,inhibition at 5.5 µM,[23],6.2%
same,inhibition at 11 µM,[24],7.6%
same,fold change (FC),[25],1.8
same,ΔTm,Quadruplex DNA [26],< 3 °C
same,Activity,[27],23%
same,IC50,MCF7,≥ 19 µM
same,inhibition at 11 µM,K562 [28],3%
